Experimental data reported in ChEMBL document CHEMBL1144659, “Structure-activity study of 2,3-benzodiazepin-4-ones noncompetitive AMPAR antagonists: identification of the 1-(4-amino-3-methylphenyl)-3,5-dihydro-7,8-ethylenedioxy-4H-2,3-benzodiazepin-4-one as neuroprotective agent” (Bioorg Med Chem, 2008).

Assays:
[1] = Antagonist activity at AMPA receptor in rat […] granule cells assessed as inhibition of kainate-induced calcium uptake after 30 mins; format: functional, cell-based; conditions: 0.5 h
In short: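 Primary rat cerebellar granule neurons, preincubated 30 min with compounds in BSS (pH 7.3), then exposed at room temperature to 100 µM kainate in BSS with 10 µM glycine, 0.5 mM dithiothreitol and 45Ca2+ for 10 min. Washed with ice-cold BSS containing 5 mM EGTA, lysed in 0.6% Triton X-100, radioactivity counted. IC50 representative of three experiments.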

[2] = Displacement of [3H]CP-526427 from AMPA receptor in Sprague-Dawley rat fore brain by radioligand binding assay
In short: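 Adult male Sprague-Dawley forebrain membranes at 0.5 mg protein/mL in 50 mM Tris·HCl pH 7.4. Compounds at various concentrations with 3 nM [3H]CP-526,427, 20 min at 30 °C. Filtration onto glass fiber filters, scintillation counting. Nonspecific binding taken with 10 µM unlabeled CP-526,427 or CP-465,022. Positive control was CP-465,022.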

[3] = system: Neuron; assay: Inhibition of kainate-induced C57BL/6N mouse hippocampal neurons excitotoxicity after 48 hrs by MTT assay; format: functional, tissue-based; conditions: Hippocampus
In short: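 E13 C57BL/6N mouse hippocampal cultures were given 30 µM kainate with the test compound at graded concentrations, in medium without glutamate. Exposure was 48 h at 37 °C. Viability was measured by MTT conversion (absorbance 570 nm), relative to untreated cells. IC50 values are representative of three independent experiments.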

[4] = Excitotoxicity against C57BL/6N mouse hippocampal neurons after 48 hrs by MTT assay; format: tissue-based; conditions: Neuron, Hippocampus
In short: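 Primary hippocampal cultures from E13 C57BL/6N mouse embryos were grown on poly-L-lysine in Neurobasal/B27/BDNF medium. At 7 DIV they were exposed to kainate (5–500 µM) for 48 h at 37 °C, 5% CO2. Viability was read by MTT (4 h, absorbance 570 nm) as % of untreated cells. Five–six experiments, each in duplicate.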

Row | SMILES | IC50 [1] | IC50 [2] | Activity [3] | IC50 [3] | EC50 [4]
1 | Cc1cc(C2=NNC(=O)C(C)c3cc4c(cc32)OCO4)ccc1N (stereo not drawn) | 18.8 µM | 9.62 µM |  |  | 
2 | CNC(=O)N1N=C(c2ccc(N)cc2)c2cc3c(cc2C[C@H]1C)OCO3 |  |  | Dose-dependent effect |  | 
3 | CNC(=O)N1N=C(c2ccc(N)cc2)c2cc3c(cc2CC1=O)OCCO3 | 5.4 µM | 7.78 µM |  |  | 
4 | Cc1cc(C2=NNC(=O)C(C)c3cc4c(cc32)OCCO4)ccc1N (stereo not drawn) | 1.23 µM | 4.5 µM |  |  | 
5 | COc1cc(C2=NNC(=O)Cc3cc4c(cc32)OCO4)ccc1N | 31 µM | > 100 µM |  |  | 
6 | Nc1ccc(C2=NNC(=O)Cc3cc4c(cc32)OCCO4)cc1 | 2.9 µM | 9 µM |  |  | 
7 | NS(=O)(=O)c1cccc2c1c([N+](=O)[O-])cc1nc(O)c(O)nc12 [NBQX] |  |  |  | 11.9 µM | 
8 | Nc1ccc(C2=NNC(=O)Cc3cc4c(cc32)OCCO4)cc1Cl | 2 µM | 2.05 µM |  |  | 
9 | CC1C(=O)NN=C(c2ccc(N)cc2)c2cc3c(cc21)OCCO3 (stereo not drawn) |  | 6.96 µM |  |  | 
10 | Cc1cc(C2=NNC(=O)Cc3cc4c(cc32)OCO4)ccc1N | 2.5 µM | 6.3 µM |  |  | 
11 | CC1C(=O)NN=C(c2ccc(N)c(Cl)c2)c2cc3c(cc21)OCO3 (stereo not drawn) | 7 µM | 11.4 µM |  |  | 
12 | CNC(=O)N1N=C(c2ccc(N)cc2)c2cc3c(cc2CC1=O)OCO3 | 11 µM | 12 µM |  |  | 
13 | C=C(C)[C@H]1CN[C@H](C(=O)O)[C@H]1CC(=O)O [KAINIC ACID] |  |  |  |  | 17.3 µM
14 | COc1cc(C2=NNC(=O)Cc3cc4c(cc32)OCCO4)ccc1N | 12 µM | 81.1 µM |  |  | 
15 | Cc1cc(C2=NNC(=O)Cc3cc4c(cc32)OCCO4)cc(C)c1N | > 100 µM | > 100 µM |  |  | 
16 | CNC(=O)N1N=C(c2ccc(N)cc2)c2cc3c(cc2C(C)C1=O)OCO3 (stereo not drawn) | 15.8 µM | 4.01 µM |  |  | 
17 | Nc1ccc(C2=NNC(=O)C(Cc3ccccc3)c3cc4c(cc32)OCO4)cc1 (stereo not drawn) |  | > 100 µM |  |  | 
18 | Cc1cc(C2=NNC(=O)Cc3cc4c(cc32)OCCO4)ccc1N | 6.4 µM | 1.84 µM |  | 1.6 µM | 
19 | CC1C(=O)NN=C(c2ccc(N)c(Cl)c2)c2cc3c(cc21)OCCO3 (stereo not drawn) | 18 µM | 21.6 µM |  |  | 
20 | Cc1cc(C2=NNC(=O)Cc3cc4c(cc32)OCO4)cc(C)c1N | > 100 µM | > 100 µM |  |  | 
21 | CC1C(=O)NN=C(c2ccc(N)cc2)c2cc3c(cc21)OCO3 (stereo not drawn) | 12 µM | 12.9 µM |  |  | 
22 | Nc1ccc(C2=NNC(=O)Cc3cc4c(cc32)OCO4)cc1 | 12 µM | 32 µM |  |  | 
23 | CC(=O)N1N=C(c2ccc(N)cc2)c2cc3c(cc2C[C@H]1C)OCO3 |  |  | Dose-dependent effect |  | 
24 | CCC1C(=O)NN=C(c2ccc(N)cc2)c2cc3c(cc21)OCO3 (stereo not drawn) | 17.1 µM | 8.37 µM |  |  | 
25 | CC1=NN=C(c2ccc(N)cc2)c2cc3c(cc2C1)OCO3 [GYKI-52466] | 22 µM | 12.6 µM |  | 10.8 µM | 
26 | CCC1C(=O)NN=C(c2ccc(N)c(C)c2)c2cc3c(cc21)OCO3 (stereo not drawn) | 4.34 µM | 15.6 µM |  |  | 
